NR2E3 ag-1: inhibitors of NR2E3-RetCOR corepressor binding, primary screen, NR2E3 agonist project, biochemical, TR-FRET, GST-NR2E3, biotin-RetCOR. inhibition of corepressor binding, % at 4.78 µM. AID 2300, 2010. 1536-well. Photoreceptor-specific nuclear receptor (Homo sapiens), Q9Y5X4. 320,000 tested, 0.12% active;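 active = percent inhibition above the cutoff of mean plus 3 SD of all tested compounds, set per screening campaign, cut at about 20% in these data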;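 also: 0% = DMSO wells and 100% = biotin wells as full block of FRET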
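System: GST-NR2E3 and biotin-RetCOR proteins; probe or stimulus: 7 nM biotin-RetCOR; doses: compound at 4.8 µM, single dose; schedule: Compound–protein incubation for 5 h at 4 °C; detection: time-resolved FRET; read-out: percent inhibition; controls: biotin wells as high control, 0.6% DMSO wells as low control; format: 1536-well plates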
NR2E3 ag-2: NR2E3 agonists in two-hybrid cells, primary screen, cell-based, luminescence, CHO-S, Gal4-NCOR/VP16-NR2E3; Photoreceptor-specific nuclear receptor (Homo sapiens), Q9Y5X4; luciferase; inhibition of corepressor binding, % at 3.98 µM; 360,000 tested, 0.35% active; AID 602229, 2012;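 active = inhibition above the mean of all tested compounds plus 3 SD, cut at about 70% in these data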;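 also: 0% = DMSO with NR2E3 transfected cells and 100% = cells lacking NR2E3 construct; higher means lower luciferase signal from less NR2E3 corepressor binding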
PP1 counter: PP1-alpha phosphatase inhibitors, primary screen, counter-screen for PP5 inhibitor project, biochemical, fluorescence, OMFP substrate, single point. purified PP1alpha. AID 2235, 2010. Serine/threonine-protein phosphatase PP1-alpha catalytic subunit (Homo sapiens), P62136. inhibition, % at 6.7 µM. 320,000 tested, 0.9% active;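 active = inhibition above the mean inhibition of all tested compounds plus 3 SD, computed separately for each screening campaign, cut at about 15% in these data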
Target sequence (P62136 whole entry, looked up): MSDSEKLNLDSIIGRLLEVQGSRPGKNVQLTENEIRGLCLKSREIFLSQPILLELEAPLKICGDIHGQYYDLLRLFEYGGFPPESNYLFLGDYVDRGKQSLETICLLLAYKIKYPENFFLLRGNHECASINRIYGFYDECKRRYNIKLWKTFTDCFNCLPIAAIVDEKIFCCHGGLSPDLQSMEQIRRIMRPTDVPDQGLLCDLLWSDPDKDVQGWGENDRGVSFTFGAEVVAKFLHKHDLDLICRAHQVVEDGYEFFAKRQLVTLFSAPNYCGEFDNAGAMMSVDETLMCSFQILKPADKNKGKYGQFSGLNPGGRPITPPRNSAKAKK
PP5 primary: PP5 phosphatase inhibitors, primary screen, biochemical, fluorescence; Serine/threonine-protein phosphatase 5 (Homo sapiens), P53041; purified PP5c, OMFP substrate fluorescence; inhibition, % at 6.7 µM; 320,000 tested, 0.18% active; AID 1987, 2009;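 active = inhibition above the campaign's mean inhibition across all tested compounds plus 3 SD, cut at about 9.5% in these data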;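 also: 0% = DMSO only and 100% = 100 µM cantharidin control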
PP1 inh confirm: PP1 phosphatase inhibitors, confirmation, biochemical, fluorescence, OMFP substrate, triplicate; shares compounds with PP1 counter; purified PP1alpha; inhibition, % at 6.7 µM; 1,900 tested, 52% active; AID 2358, 2010;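 active = mean PP1 inhibition above a set limit taken from the earlier primary screen, cut at about 15% in these data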
PP5 counter: PP5 phosphatase inhibition by PP1 hits, confirmation, counter-screen for PP1 inhibitor project, biochemical, fluorescence, triplicate; shares compounds with PP1 counter; purified PP5c, OMFP fluorescence; inhibition, % at 6.7 µM; 1,900 tested, 4% active; AID 2360, 2010;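 active = mean PP5 inhibition over triplicate wells above about 9.5% taken from the earlier PP1 screen, limit read from the data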
* hit, by the source's call; x = not tested or not shown. The list is not random: actives were taken first. Their share in the collection is about 1.3%.

SMILES | NR2E3 ag-1 | NR2E3 ag-2 | PP1 counter | PP5 primary | PP1 inh confirm | PP5 counter
CCCCCCOc1ccc(/C(C)=N/NC2=NCCN2)cc1 | 1 | 11 | 20* | 3 | -1 | -3
COc1ccc(NCc2nnc(SCC(=O)Nc3nc(-c4ccccc4)cs3)n2-c2ccccc2)cc1 | -5 | -11 | 32* | 2 | 26* | -4
Cc1ccc2nc(/N=C(\N)NC(=O)NC3CCCCC3)nc(C)c2c1 | -1 | -25 | 22* | 2 | 33* | 1
Nc1ccc2nc(-c3cccc(-c4nc5ccc(N)cc5[nH]4)c3)[nH]c2c1 | 10 | 6 | 42* | 3 | -2 | 4
CC(=O)Nc1ccc(NC(=O)C(C)OC(=O)c2ccc3ccccc3n2)cc1 (centres undefined) | 1 | 0 | -6 | 0 | x | x
CCOC(=O)N1CCN(Cc2nc(N)nc(Nc3ccc(OC)cc3)n2)CC1 | -1 | -15 | 2 | 2 | x | x
Cc1nc(N2CCC(C)CC2)c2c(C)c(C(=O)Nc3cccc(C(F)(F)F)c3)sc2n1 | -4 | 11 | -4 | 4 | x | x
O=C(c1cccc(S(=O)(=O)N2CCc3ccccc32)c1)N1CCCC(C(F)(F)F)C1 (centres undefined) | 1 | -2 | 0 | 1 | x | x
COc1ccc(-n2c(C)cc(C(=O)CSc3ccc(NC(C)=O)cc3)c2C)cc1 | -1 | -78 | 0 | 3 | x | x
O=C(CNS(=O)(=O)c1ccc(Br)cc1Cl)OCC(=O)c1ccc[nH]1 | -1 | 25 | 35* | 0 | 1 | -5
O=C(O)C1C2CCC(O2)C1C(=O)Nc1ccc(F)c(Cl)c1 (centres undefined) | 3 | -10 | 66* | 71* | 10 | 19*
COC(=O)c1ccc2nc(-c3ccc(Cl)cc3)c(Cc3cccc(Cl)c3)n2c1 | x | -14 | x | x | x | x
CS(=O)(=O)Nc1ccc(-c2cc(/C=C3\SC(N)=NC3=O)c[nH]c2=O)cc1 | -1 | 0 | -3 | -1 | x | x
O=C(CN1C(=O)NC2(CCCC2)C1=O)OCCOc1cccc(Cl)c1 | 2 | -20 | 18* | 1 | -2 | -5
O=C(c1cc(-c2ccc(Br)cc2)nc2ccccc12)N1CCC1 | 0 | -12 | 20* | 0 | -23 | -4
COc1ccc2nc3cc(Cl)ccc3c(Nc3cc(CN4CCCC4)c(O)c(CN4CCCC4)c3)c2n1 | -9 | -8 | 32* | 8 | 1 | -1
Cc1ccc(NC(=S)NNc2ncc(C(F)(F)F)cc2Cl)cc1 | 0 | 13 | 0 | 3 | x | x
O=S(=O)(Nc1nc2ccccc2nc1Nc1cccc(S(=O)(=O)N2CCCCC2)c1)c1ccccc1 | 2 | -18 | 25* | 9.8* | 20* | 4
Cc1nn(CC(=O)Nc2ccc(Cl)cc2)c(=O)c2cc(-c3ccccc3)nn12 | 0 | 4 | 0 | -1 | x | x
COC(=O)c1cc2sccc2n1CC(=O)N(C)c1ccccc1 | 3 | 8 | 43* | 4 | 2 | 0
CN1/C(=C/c2cccc[n+]2CCO)Sc2ccccc21 | 2 | -1 | 3 | 1 | x | x
CN(Cc1ccccc1)C(=O)c1cccc(NC(=O)Cc2ccc(NC(=O)C3CCCN(C(=O)C4CCCCC4)C3)cc2)c1 (centres undefined) | x | -15 | x | x | x | x
C/C(=N\NC(=O)c1nnn(-c2nonc2N)c1CSc1ccc(C)cc1)c1cccs1 | x | -35 | x | x | x | x
OCC[C@@H]1C[C@H](O)[C@@H](O)[C@]2(Cc3ccccc3CO2)O1 | 2 | -9 | -1 | -1 | x | x
Cc1sc(N(C(=O)CCc2ccccc2)c2ccc(C(=O)O)cc2)nc1-c1ccccc1 | 4 | -15 | 20* | 5 | 15* | 0
SMILES | NR2E3 ag-1 | NR2E3 ag-2 | PP1 counter | PP5 primary | PP1 inh confirm | PP5 counter
CCCCC1=CC2=CC(=O)C(C)(OC(=O)CC)C(=O)C2=CN1CCc1c[nH]c2ccccc12 (centres undefined) | -2 | 0 | 20* | 1 | 3 | 8
CC(=O)c1ccc(NC(=O)c2ccc3nc(-c4ccco4)c(-c4ccco4)nc3c2)cc1 | 0 | -21 | 34* | -3 | 25* | 8
COc1ccc2c(Cl)c(C(=O)N/N=C/c3ccncc3)sc2c1 | -12 | -22 | 40* | 0 | 48* | -5
COC(=O)c1ccc(NC(=O)c2ccc3c(c2)NC(=O)C2CCCN32)cc1 (centres undefined) | 4 | x | 34* | 7 | 27* | 7
O=C(O)c1ccc(Cl)c(NC(=S)NC(=O)c2ccccc2[N+](=O)[O-])c1 | -3 | -1 | 18* | -3 | -3 | -3
O=C(Nc1nnc(-c2ccc3c(c2)CCCC3)o1)C1COc2ccccc2O1 (centres undefined) | 6 | -38 | 38* | 1 | 37* | 1
Cc1ccc(-c2nnc(SCC(=O)N/N=C/c3ccc(C)s3)n2-c2ccc(C)cc2)cc1 | 4 | -3 | 20* | 6 | 6 | -1
Cc1ccccc1Nc1nnc(SCC(=O)NC(=O)NCc2ccco2)s1 | -5 | -12 | 26* | 1 | 7 | -3
Cc1ccc(NC(=S)NNc2ncc(C(F)(F)F)cc2Cl)c(C)c1 | 0 | 17 | 2 | 2 | x | x
COC(=O)c1cc(Br)cn1S(=O)(=O)c1ccccc1 | -1 | -25 | 0 | 4 | x | x
COc1cc(OC)nc(NC(=O)CS(=O)(=O)c2ccccc2)n1 | -1 | 6 | 30* | 0 | -3 | -1
O=C(NN1C(=O)/C(=C/C=C/c2ccco2)SC1=S)c1ccccc1O | 9 | -18 | 33* | 0 | 14 | -3
COc1ccc(CNC(=O)c2ccc(-c3c(C)noc3C)c3ccoc23)cc1OC | x | 34 | x | x | x | x
Cc1ccc(-c2cc(C(=O)N/N=C/c3ccco3)[nH]n2)cc1 | 0 | -59 | -56 | -7 | -5 | -5
Cc1cc(C(=O)N2CCCC(Nc3ccc(C(C)C)cc3)C2)nn1C (centres undefined) | 3 | 4 | 47* | -1 | -2 | -2

Bioassay records deposited in PubChem by The Scripps Research Institute Molecular Screening Center.
